Laboratory results reported in ChEMBL document CHEMBL1159094, “New iodinated quinoline-2-carboxamides for SPECT imaging of the translocator protein” (Bioorg Med Chem Lett, 2010).

Legend:
[1] = Lipophilicity, log P by HPLC method; details: octanol/water
Translocator protein = Translocator protein (Rattus norvegicus, UniProt P16257); assay: Displacement of [3H]PK11195 from TSPO in Sprague-Dawley rat brain homogenates by liquid scintillation counting; assay type: tissue-based
[2] = Chemical stability in 0.01 mM phosphate buffered saline assessed as purity of parent compound after 1 hr by HPLC analysis; assay type: physicochemical; details: read-out: Activity
Summary of the method: (§1)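 Test compound incubated in phosphate buffered saline at 37 °C. Parent compound decomposition followed over time by HPLC.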

[3] = Chemical stability in 0.01 mM phosphate buffered saline assessed as purity of parent compound after 2 hrs by HPLC analysis; assay type: physicochemical; details: read-out: Activity
Summary of the method: as §1

[4] = Chemical stability in 0.01 mM phosphate buffered saline assessed as purity of parent compound after 24 hrs by HPLC analysis; assay type: physicochemical; details: read-out: Activity
Summary of the method: as §1

[5] = Chemical stability in 0.01 mM phosphate buffered saline assessed as purity of parent compound after 6 hrs by HPLC analysis; assay type: physicochemical; details: read-out: Activity
Summary of the method: as §1

[6] = Chemical stability in 0.01 mM phosphate buffered saline assessed as purity of parent compound after 4 hrs by HPLC analysis; assay type: physicochemical; details: read-out: Activity
Summary of the method: as §1

Sequence of Translocator protein (P16257 whole entry, looked up): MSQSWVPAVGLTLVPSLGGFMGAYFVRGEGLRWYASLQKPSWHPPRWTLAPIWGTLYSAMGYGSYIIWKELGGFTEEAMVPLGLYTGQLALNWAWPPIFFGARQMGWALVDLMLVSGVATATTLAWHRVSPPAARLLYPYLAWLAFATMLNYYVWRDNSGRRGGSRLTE

Row | Structure (SMILES) | logP [1] | Ki (Translocator protein) | other results
1 | CN(Cc1cccc(I)c1)C(=O)c1cc(-c2ccc(F)cc2)c2ccccc2n1 | 5.16 | > 1000 nM | 
2 | Cc1c(C(=O)N(C)Cc2ccc(I)cc2)nc2ccccc2c1-c1ccccc1 | 5.12 | > 1000 nM | 
3 | CN(CCc1ccccc1)C(=O)c1nc2ccccc2c(-c2ccccc2)c1CI | 5.41 | 411 nM | 
4 | CCN(CC)C(=O)c1nc2ccccc2c(-c2ccccc2)c1CI |  |  | remaining at 1 h [2]: 96%; remaining at 2 h [3]: 96%; remaining at 24 h [4]: 79%; remaining at 6 h [5]: 94%; remaining at 4 h [6]: 94%
5 | CCC(C)N(C)C(=O)c1cc2ccccc2c(-c2ccccc2Cl)n1 (configuration not stated) [PK-11195] | 3.85 |  | 
